Measured values as given in ChEMBL document CHEMBL1131623, “Newly synthesized L-enantiomers of 3'-fluoro-modified beta-2'-deoxyribonucleoside 5'-triphosphates inhibit hepatitis B DNA polymerases but not the five cellular DNA polymerases alpha, beta, gamma, delta, and epsilon nor HIV-1 reverse transcriptase” (J Med Chem, 1998).

Tests used:
DNA polymerase beta = DNA polymerase beta (Homo sapiens, UniProt P06746); assay: Compound was evaluated for the inhibition of cellular DNA polymerase (beta)
Outline: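 HeLa-derived pol β (0.25 unit), 15 min at 37 °C, in 50 mM Tris-HCl pH 8.7, 100 mM KCl, 10 mM MgCl2, 1 mM DTT, 0.4 mg/mL BSA. TTP analogues were tested on poly(dA)·oligo(dT)15 with [3H]TTP. dCTP analogues used activated DNA, [3H]dCTP and the other three dNTPs. Read-out was [3H] incorporation.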

[1] = target: T1, DNA polymerase subunit gamma-1 (Homo sapiens, UniProt P54098); assay: Compound was evaluated for the inhibition of cellular DNA polymerase (gamma)
T1 sequence (P54098 whole entry): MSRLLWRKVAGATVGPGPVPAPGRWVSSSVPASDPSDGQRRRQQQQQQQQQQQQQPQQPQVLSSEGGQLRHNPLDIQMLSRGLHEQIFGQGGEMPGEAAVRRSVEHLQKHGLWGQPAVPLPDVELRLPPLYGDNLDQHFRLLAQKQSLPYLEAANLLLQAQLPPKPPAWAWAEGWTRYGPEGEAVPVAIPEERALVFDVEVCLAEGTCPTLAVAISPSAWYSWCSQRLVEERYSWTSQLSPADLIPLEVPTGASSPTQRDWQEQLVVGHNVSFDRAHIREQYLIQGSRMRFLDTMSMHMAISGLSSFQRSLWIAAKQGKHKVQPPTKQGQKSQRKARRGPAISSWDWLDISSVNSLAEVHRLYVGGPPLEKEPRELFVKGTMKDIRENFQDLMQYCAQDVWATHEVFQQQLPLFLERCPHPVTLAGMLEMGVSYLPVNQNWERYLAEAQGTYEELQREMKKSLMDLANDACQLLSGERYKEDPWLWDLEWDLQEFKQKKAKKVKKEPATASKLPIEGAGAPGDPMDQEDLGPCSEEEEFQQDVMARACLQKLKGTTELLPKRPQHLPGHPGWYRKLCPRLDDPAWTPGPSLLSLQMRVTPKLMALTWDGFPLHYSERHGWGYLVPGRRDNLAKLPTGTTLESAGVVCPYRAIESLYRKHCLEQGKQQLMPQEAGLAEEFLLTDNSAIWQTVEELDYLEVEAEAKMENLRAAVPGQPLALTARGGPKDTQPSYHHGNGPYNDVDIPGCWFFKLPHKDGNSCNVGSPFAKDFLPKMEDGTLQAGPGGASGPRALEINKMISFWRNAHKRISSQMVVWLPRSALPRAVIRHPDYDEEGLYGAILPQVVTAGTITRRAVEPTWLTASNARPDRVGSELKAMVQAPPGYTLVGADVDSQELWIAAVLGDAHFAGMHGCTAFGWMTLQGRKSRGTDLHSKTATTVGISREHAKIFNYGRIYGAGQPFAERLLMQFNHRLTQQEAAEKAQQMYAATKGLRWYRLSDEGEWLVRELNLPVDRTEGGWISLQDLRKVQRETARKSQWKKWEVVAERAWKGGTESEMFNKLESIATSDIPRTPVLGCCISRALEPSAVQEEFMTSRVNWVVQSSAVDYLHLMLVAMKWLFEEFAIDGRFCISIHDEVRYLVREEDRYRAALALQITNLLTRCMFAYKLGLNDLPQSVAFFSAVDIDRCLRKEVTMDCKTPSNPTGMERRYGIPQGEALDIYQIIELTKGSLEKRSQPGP

Hepatitis B virus = assay: Compound was evaluated for 50% inhibition of HBV polymerases (Hepatitis B virus); type: functional, organism-based
Outline: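 Endogenous polymerase in virions pelleted from HBV- or DHBV-positive sera, resuspended in PBS and lysed with 2-mercaptoethanol/Nonidet P-40. Run 60 min at 37 °C in 50 mM Tris-HCl pH 8.1, 60 mM KCl, 40 mM MgCl2. Substrates were 100 μM each of the three unlabeled dNTPs plus 0.4 μM [3H]TTP or [3H]dCTP, chosen by analogue type.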

[2] = target: Human immunodeficiency virus type 1 reverse transcriptase (Human immunodeficiency virus 1, UniProt Q72547); assay: Compound was evaluated for 50% inhibition of HIV-RT (HIV reverse transcriptase)
[3] = Compound was evaluated for the inhibition of cellular DNA polymerase (delta)
Outline: (§1)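 Calf thymus pols δ and ε (0.05 unit), 30 min at 37 °C, in 50 mM Bis-Tris pH 6.5, 6 mM MgCl2, 1 mM DTT, 250 μg/mL BSA. Templates were 3.5 μM poly(dA)·oligo(dT)15 with 10 μM [3H]TTP, or activated DNA with [3H]dCTP for dCTP analogues. δ assays also received recombinant PCNA at 10 μg/mL.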

Nucleic Acid = assay: Compound was evaluated for the inhibition of cellular DNA polymerase (epsilon); type: nucleic-acid assay; conditions: Bos taurus; outline: as §1
[4] = target: T2, DNA polymerase alpha catalytic subunit (Homo sapiens, UniProt P09884); assay: Compound was evaluated for the inhibition of cellular DNA polymerase (alpha)
T2 sequence (P09884 whole entry): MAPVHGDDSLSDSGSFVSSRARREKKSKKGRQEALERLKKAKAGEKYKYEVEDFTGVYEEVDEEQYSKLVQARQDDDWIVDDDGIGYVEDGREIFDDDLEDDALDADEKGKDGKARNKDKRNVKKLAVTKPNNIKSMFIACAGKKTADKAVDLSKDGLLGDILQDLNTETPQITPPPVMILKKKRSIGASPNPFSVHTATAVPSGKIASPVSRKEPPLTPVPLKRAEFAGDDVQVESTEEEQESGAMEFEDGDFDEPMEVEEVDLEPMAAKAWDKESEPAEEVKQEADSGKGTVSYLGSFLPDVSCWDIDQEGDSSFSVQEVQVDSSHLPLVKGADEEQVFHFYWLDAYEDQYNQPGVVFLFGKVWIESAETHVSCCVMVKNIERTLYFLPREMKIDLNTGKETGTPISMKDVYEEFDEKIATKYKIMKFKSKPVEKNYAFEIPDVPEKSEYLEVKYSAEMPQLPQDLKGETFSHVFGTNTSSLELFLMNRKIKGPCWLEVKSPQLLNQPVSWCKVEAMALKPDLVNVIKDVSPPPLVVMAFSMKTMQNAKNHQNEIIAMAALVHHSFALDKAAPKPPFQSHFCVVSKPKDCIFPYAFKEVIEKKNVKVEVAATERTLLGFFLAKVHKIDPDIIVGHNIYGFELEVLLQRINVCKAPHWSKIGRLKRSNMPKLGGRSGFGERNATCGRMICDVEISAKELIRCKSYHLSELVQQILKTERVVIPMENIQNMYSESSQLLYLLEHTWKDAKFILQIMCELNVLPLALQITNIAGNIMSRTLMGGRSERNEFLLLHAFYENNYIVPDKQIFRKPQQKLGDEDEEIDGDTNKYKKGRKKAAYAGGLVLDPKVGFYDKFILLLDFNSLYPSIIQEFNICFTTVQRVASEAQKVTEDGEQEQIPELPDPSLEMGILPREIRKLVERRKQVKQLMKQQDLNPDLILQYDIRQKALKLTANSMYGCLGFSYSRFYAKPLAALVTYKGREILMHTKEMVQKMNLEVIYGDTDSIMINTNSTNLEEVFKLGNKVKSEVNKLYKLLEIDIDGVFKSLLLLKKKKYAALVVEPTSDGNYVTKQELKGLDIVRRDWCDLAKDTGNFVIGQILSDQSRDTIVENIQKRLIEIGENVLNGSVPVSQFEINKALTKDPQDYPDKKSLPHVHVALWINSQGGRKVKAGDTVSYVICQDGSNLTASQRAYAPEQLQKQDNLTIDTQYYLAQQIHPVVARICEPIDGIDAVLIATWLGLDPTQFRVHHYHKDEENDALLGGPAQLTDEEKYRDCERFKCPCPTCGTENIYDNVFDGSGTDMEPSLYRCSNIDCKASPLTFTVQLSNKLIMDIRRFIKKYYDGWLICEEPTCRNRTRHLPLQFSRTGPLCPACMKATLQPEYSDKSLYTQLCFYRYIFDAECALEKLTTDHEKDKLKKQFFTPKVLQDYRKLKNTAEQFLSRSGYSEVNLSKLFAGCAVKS

Structure (SMILES) | IC50 (DNA polymerase beta) [µM] | IC50 [1] [µM] | IC50 (Hepatitis B virus) [µM] | IC50 [2] [µM] | IC50 [3] [µM] | IC50 (Nucleic Acid) [µM] | IC50 (Hepatitis B virus; Hepatitis B virus) [µM] | IC50 [4] [µM]
Cc1cn([C@@H]2C[C@@H](F)[C@H](COP(=O)(O)OP(=O)(O)OP(=O)(O)O)O2)c(=O)[nH]c1=O (stereo in doubt) | 2.2 | 1.5 | 0.15 | 0.05 | – | – | – | –
Nc1ccn([C@@H]2C[C@@H](F)[C@H](COP(=O)(O)OP(=O)(O)OP(=O)(O)O)O2)c(=O)n1 (stereo in doubt) | 1 | 2 | 0.5 | 0.5 | > 100 | – | – | –
Cc1cn([C@@H]2C[C@@H](F)[C@H](COP(=O)(O)OP(=O)(O)OP(=O)(O)O)O2)c(=O)nc1N (stereo in doubt) | 1 | 0.5 | 0.03 | 0.6 | 100 | > 100 | – | > 200
Cc1cn([C@@H]2C[C@@H](F)[C@H](COP(=O)(O)OP(=O)(O)OP(=O)(O)O)O2)c(=O)[nH]c1=O (stereo in doubt; 16) | > 200 | > 100 | – | 100 | > 200 | > 100 | 0.25 | –
Cc1cn([C@@H]2C[C@@H](F)[C@H](COP(=O)(O)OP(=O)(O)OP(=O)(O)O)O2)c(=O)nc1N (stereo in doubt; 19) | > 200 | > 50 | 1.9 | > 100 | > 200 | – | – | > 200

More lines, now with the values ahead:

IC50 (DNA polymerase beta) [µM] | IC50 [1] [µM] | IC50 (Hepatitis B virus) [µM] | IC50 [2] [µM] | IC50 [3] [µM] | IC50 (Nucleic Acid) [µM] | IC50 (Hepatitis B virus; Hepatitis B virus) [µM] | IC50 [4] [µM] | Structure (SMILES)
3 | 3.5 | – | 0.07 | > 100 | > 100 | 25 | – | O=c1ccn([C@@H]2C[C@@H](F)[C@H](COP(=O)(O)OP(=O)(O)OP(=O)(O)O)O2)c(=O)[nH]1 (stereo in doubt)
> 100 | > 100 | 35 | > 200 | > 200 | – | – | – | O=c1ccn([C@@H]2C[C@@H](F)[C@H](COP(=O)(O)OP(=O)(O)OP(=O)(O)O)O2)c(=O)[nH]1 (stereo in doubt; 17)
> 100 | > 50 | 7 | > 100 | > 200 | > 100 | – | – | Nc1ccn([C@@H]2C[C@@H](F)[C@H](COP(=O)(O)OP(=O)(O)OP(=O)(O)O)O2)c(=O)n1 (stereo in doubt; 18)
